Experimental data taken from the M2OR odorant receptor database.

Tests used:
Settings in all cases: stereoisomer not certain
OR1G1 (Homo sapiens) = target: T1, OR1G1 (Homo sapiens) (UniProt P47890)
T1 sequence (whole entry): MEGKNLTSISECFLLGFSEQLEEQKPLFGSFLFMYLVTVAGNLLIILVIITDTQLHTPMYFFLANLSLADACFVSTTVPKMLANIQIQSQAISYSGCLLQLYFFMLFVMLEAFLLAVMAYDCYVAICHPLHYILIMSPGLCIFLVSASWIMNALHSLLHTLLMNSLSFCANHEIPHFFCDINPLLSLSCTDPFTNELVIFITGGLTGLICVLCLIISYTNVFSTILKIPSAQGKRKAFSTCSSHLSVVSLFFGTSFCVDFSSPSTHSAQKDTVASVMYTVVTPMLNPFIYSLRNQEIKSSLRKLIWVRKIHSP
In short: (§1)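 Values were gathered from published papers (main text and supplementary material), with extra details requested from the original authors when needed, and checked for typos and inconsistencies. Each receptor–molecule pair is called responsive (active) if the original authors judged the measured signal statistically different from baseline, and non-responsive (inactive) otherwise. Assay methods varied by source, often transient mammalian cell-line luciferase assays. Recorded details include cell line, G-protein, co-transfected protein and tags.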

OR1L3 (Homo sapiens) = target: T2, OR1L3 (Homo sapiens) (UniProt Q8NH93)
T2 sequence (whole entry): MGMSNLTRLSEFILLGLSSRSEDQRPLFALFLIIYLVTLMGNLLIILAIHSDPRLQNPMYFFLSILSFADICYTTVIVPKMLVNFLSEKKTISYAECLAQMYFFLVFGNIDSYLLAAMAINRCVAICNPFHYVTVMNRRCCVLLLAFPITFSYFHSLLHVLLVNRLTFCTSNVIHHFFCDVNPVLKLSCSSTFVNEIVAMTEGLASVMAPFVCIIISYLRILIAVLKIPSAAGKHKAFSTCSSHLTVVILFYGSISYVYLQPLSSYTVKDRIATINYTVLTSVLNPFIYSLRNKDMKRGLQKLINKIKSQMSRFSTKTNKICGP
In short: as §1

OR1E3 (Homo sapiens) = OR1E3 (Homo sapiens) (UniProt Q8WZA6)
In short: as §1

OR1F1 (Homo sapiens) = OR1F1 (Homo sapiens) (UniProt O43749)
In short: as §1

OR1F12P (Homo sapiens) = OR1F12P (Homo sapiens) (UniProt Q8NHA8)
In short: as §1

OR1I1 (Homo sapiens) = OR1I1 (Homo sapiens) (UniProt O60431)
In short: as §1

OR1J1 (Homo sapiens) = OR1J1 (Homo sapiens) (UniProt Q8NGS3)
In short: as §1

OR1K1 (Homo sapiens) = OR1K1 (Homo sapiens) (UniProt Q8NGR3)
In short: as §1

OR1L1 (Homo sapiens) = OR1L1 (Homo sapiens) (UniProt Q8NH94)
In short: as §1

OR1L4 (Homo sapiens) = OR1L4 (Homo sapiens) (UniProt Q8NGR5)
In short: as §1

OR1L6 (Homo sapiens) = OR1L6 (Homo sapiens) (UniProt Q8NGR2)
In short: as §1

OR1L8 (Homo sapiens) = OR1L8 (Homo sapiens) (UniProt Q8NGR8)
In short: as §1

OR1M1 (Homo sapiens) = OR1M1 (Homo sapiens) (UniProt Q8NGA1)
In short: as §1

OR1F1 = test system: OR1F1
In short: as §1

OR1J2 (Homo sapiens) = OR1J2 (Homo sapiens) (UniProt Q8NGS2)
In short: as §1

OR1J4 (Homo sapiens) = OR1J4 (Homo sapiens) (UniProt Q8NGS1)
In short: as §1

OR1L1 = test system: OR1L1
In short: as §1

OR1L4 = test system: OR1L4
In short: as §1

OR1L6 = test system: OR1L6
In short: as §1

OR1L8 T27P R211P = test system: OR1L8 T27P R211P
In short: as §1

Measured: odorant receptor agonist call

OR1I1 (Homo sapiens), sequence (O60431 whole entry): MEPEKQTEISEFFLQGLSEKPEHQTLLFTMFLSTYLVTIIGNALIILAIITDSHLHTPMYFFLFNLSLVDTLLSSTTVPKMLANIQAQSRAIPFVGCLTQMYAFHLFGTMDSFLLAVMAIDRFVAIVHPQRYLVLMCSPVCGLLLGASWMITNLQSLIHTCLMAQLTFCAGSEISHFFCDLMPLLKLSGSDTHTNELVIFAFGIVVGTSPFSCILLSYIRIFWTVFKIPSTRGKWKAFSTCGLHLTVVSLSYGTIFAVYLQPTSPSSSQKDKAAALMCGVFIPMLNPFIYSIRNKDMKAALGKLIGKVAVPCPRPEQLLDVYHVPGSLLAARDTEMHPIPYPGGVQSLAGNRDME
OR1J1 (Homo sapiens), sequence (Q8NGS3 whole entry): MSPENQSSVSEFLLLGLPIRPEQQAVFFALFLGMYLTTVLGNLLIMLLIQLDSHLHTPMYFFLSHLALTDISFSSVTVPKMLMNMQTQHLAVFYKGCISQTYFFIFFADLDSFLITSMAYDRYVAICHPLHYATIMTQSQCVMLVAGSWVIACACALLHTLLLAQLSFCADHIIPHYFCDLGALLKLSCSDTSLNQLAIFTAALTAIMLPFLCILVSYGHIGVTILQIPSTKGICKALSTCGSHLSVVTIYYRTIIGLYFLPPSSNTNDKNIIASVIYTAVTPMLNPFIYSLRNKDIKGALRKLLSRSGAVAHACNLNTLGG
OR1L8 (Homo sapiens), sequence (Q8NGR8 whole entry): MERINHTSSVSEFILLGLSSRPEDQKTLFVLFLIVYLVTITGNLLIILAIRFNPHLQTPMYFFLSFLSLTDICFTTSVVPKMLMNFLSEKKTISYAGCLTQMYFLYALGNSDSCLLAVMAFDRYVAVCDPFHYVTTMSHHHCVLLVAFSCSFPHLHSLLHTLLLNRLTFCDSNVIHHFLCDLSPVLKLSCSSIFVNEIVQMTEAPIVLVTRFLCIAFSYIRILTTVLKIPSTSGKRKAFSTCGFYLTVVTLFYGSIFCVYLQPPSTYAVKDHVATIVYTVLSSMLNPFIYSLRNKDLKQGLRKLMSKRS
OR1M1 (Homo sapiens), sequence (Q8NGA1 whole entry): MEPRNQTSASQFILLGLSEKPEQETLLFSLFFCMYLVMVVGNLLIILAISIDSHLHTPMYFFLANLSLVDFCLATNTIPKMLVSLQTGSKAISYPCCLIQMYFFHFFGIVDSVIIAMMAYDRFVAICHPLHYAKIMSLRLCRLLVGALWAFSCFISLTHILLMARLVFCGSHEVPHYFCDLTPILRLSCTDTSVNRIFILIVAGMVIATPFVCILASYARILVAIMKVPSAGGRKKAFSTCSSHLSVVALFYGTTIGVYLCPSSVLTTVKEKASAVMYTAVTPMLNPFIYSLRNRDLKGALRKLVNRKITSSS
OR1L4 (Homo sapiens), sequence (Q8NGR5 whole entry): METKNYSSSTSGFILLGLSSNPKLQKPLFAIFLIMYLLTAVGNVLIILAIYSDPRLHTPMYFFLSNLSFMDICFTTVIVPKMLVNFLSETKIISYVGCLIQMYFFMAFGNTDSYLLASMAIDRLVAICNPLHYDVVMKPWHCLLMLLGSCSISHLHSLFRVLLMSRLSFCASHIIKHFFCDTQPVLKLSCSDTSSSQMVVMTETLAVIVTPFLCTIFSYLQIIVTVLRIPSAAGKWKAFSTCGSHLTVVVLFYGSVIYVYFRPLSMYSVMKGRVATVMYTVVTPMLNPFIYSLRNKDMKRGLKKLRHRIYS
OR1F12P (Homo sapiens), sequence (Q8NHA8 whole entry): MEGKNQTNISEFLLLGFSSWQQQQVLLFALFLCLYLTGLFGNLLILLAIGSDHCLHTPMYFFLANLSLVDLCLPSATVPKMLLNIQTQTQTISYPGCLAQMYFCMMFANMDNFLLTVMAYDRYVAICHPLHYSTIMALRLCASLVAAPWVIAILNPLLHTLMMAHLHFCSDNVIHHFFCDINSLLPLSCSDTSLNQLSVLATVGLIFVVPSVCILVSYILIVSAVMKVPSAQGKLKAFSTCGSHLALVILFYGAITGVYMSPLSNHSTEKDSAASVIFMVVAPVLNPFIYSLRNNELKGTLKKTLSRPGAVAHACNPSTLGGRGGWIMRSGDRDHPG
OR1K1 (Homo sapiens), sequence (Q8NGR3 whole entry): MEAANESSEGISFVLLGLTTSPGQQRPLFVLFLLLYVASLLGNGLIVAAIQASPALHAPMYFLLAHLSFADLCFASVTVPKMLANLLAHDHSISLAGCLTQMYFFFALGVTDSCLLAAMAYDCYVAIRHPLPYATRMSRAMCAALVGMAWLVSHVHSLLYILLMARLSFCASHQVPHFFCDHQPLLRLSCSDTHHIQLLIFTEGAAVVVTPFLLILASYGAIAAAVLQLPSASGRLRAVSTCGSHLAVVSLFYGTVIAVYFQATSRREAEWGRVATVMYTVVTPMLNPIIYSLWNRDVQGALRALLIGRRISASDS
OR1F1 (Homo sapiens), sequence (O43749 whole entry): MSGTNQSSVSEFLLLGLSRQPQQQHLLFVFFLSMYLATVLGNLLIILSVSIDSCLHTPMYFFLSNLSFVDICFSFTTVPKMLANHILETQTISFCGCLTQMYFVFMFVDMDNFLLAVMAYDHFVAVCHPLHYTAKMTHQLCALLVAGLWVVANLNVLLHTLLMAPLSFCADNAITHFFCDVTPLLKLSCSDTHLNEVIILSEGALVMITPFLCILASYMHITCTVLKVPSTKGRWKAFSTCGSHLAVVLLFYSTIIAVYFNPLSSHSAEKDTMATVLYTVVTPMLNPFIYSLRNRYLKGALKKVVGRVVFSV
OR1L6, sequence (as listed by the source): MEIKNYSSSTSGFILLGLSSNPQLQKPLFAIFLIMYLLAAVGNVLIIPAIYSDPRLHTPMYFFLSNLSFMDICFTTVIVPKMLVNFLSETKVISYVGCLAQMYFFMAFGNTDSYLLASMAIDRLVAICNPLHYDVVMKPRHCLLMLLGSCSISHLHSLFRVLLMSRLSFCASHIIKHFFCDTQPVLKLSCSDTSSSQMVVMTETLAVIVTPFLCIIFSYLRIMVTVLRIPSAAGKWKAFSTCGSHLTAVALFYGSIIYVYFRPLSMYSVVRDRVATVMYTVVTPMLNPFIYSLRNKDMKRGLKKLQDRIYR
OR1L1, sequence (as listed by the source): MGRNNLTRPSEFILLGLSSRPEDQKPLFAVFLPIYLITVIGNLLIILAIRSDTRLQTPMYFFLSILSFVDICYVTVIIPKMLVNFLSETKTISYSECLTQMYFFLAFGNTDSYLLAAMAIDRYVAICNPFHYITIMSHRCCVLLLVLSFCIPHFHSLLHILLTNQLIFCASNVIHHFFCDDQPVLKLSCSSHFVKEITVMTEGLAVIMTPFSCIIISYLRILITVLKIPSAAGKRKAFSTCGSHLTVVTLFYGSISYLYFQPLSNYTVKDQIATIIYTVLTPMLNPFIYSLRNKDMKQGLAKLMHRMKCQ
OR1L4, sequence (as listed by the source): as the sequence (Q8NGR5 whole entry) above, with G234R counted along it
OR1F1, sequence (as listed by the source): as the sequence (O43749 whole entry) above, with F75S counted along it
OR1L6 (Homo sapiens), sequence (Q8NGR2 whole entry): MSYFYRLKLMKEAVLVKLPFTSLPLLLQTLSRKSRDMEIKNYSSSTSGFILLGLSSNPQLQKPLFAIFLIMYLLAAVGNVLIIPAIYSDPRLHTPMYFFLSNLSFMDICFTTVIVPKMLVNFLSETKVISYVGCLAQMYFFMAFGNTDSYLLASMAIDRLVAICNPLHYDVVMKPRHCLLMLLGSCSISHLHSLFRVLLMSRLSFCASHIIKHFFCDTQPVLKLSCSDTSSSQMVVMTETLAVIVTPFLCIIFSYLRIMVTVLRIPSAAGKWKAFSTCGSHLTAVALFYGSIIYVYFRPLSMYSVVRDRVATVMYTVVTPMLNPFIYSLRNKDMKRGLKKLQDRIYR
OR1J4 (Homo sapiens), sequence (Q8NGS1 whole entry): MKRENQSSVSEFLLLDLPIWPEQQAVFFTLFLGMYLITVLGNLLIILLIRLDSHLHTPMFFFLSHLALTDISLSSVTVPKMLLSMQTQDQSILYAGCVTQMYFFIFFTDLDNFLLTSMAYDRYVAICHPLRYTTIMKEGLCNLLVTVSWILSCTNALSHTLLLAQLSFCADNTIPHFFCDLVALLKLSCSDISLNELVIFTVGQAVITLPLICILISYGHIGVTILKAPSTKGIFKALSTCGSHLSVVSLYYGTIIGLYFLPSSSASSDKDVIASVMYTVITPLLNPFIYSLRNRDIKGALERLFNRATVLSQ
OR1E3 (Homo sapiens), sequence (Q8WZA6 whole entry): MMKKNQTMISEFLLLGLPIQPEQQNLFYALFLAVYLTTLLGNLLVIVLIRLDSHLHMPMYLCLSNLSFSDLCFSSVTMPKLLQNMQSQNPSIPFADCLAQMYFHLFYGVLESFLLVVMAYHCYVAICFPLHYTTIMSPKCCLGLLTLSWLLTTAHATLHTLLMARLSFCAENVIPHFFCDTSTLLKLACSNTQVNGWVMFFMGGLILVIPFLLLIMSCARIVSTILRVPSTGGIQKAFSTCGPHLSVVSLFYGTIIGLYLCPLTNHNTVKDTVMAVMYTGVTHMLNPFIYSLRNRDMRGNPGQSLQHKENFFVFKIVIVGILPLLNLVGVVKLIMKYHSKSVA
OR1J2 (Homo sapiens), sequence (Q8NGS2 whole entry): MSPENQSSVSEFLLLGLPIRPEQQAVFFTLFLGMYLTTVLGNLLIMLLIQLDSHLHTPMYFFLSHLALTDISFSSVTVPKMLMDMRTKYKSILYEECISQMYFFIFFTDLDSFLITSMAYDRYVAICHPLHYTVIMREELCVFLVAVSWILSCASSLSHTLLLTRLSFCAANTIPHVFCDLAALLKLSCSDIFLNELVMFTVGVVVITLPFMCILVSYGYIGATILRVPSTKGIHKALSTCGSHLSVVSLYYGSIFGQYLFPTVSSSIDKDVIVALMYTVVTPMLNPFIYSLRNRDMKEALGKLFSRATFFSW

C=CCc1ccc(OC)cc1
inactive: OR1G1 (Homo sapiens) | OR1L3 (Homo sapiens)

O=Cc1ccccc1
inactive: OR1L3 (Homo sapiens)
active: OR1G1 (Homo sapiens)

CC(=O)CCc1ccc2c(c1)OCO2
active: OR1G1 (Homo sapiens)

c1ccncc1
active: OR1G1 (Homo sapiens)

Cc1c([N+](=O)[O-])c(C)c([N+](=O)[O-])c(C(C)(C)C)c1[N+](=O)[O-]
not listed: OR1F1 | OR1J2 (Homo sapiens) | OR1J4 (Homo sapiens) | OR1L1 | OR1L4 | OR1L6 | OR1L8 T27P R211P
inactive: all other assays above

CC(C=O)Cc1ccc2c(c1)OCO2 (stereo not given)
inactive: OR1G1 (Homo sapiens)

C=CCc1ccc2c(c1)OCO2
active: OR1G1 (Homo sapiens)

COc1ccc(C=O)cc1
inactive: OR1G1 (Homo sapiens)

O=CC=Cc1ccccc1
inactive: OR1L3 (Homo sapiens)

C=CCOC(=O)Cc1ccccc1
not listed: OR1E3 (Homo sapiens) | OR1L1 (Homo sapiens) | OR1L6 (Homo sapiens)
inactive: all other assays above
